ChEMBL document CHEMBL1137710, “Synthesis and in vitro antitumor activity of new quinoxaline derivatives” (2009)

Tests used:
Type in all cases: functional
HL-60(TB) = test: Growth inhibition of human HL-60(TB) cells after 48 hrs by sulforhodamine B assay; conditions: HL-60, 48 h
Procedure, shortened: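 Tested only on compounds active in a three-line prescreen, in the NCI 60-human-tumour-cell-line panel over a 5-log dose range. Values come from dose–response curves as log10 molar GI50, the concentration inhibiting 50% net cell growth. Log10 TGI (total growth inhibition) and log10 LC50 (50% net cell death) were derived too. Mean graph midpoints include insensitive lines at the highest concentration tested.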

K562 = test: Growth inhibition of human K562 cells after 48 hrs by sulforhodamine B assay; conditions: K562, 48 h
Procedure, shortened: (§1)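 NCI 60-human-tumor-cell-line panel, with compounds tested over a 5-log dose range. Values are taken from dose-response curves as log10 molar concentrations: GI50 is 50% net growth inhibition, TGI is total growth inhibition, and LC50 is 50% net cell death.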

[1] = Growth inhibition of human […] cells after 48 hrs by sulforhodamine B assay; procedure, shortened: as §1
A549 = test: Growth inhibition of human A549 cells after 48 hrs by sulforhodamine B assay; conditions: A549, 48 h; procedure, shortened: as §1
HOP-62 = test: Growth inhibition of human HOP62 cells after 48 hrs by sulforhodamine B assay; conditions: HOP-62, 48 h; procedure, shortened: as §1
NCI-H23 = test: Growth inhibition of human NCI-H23 cells after 48 hrs by sulforhodamine B assay; conditions: NCI-H23, 48 h; procedure, shortened: as §1
NCI-H322M = test: Growth inhibition of human NCI-H322M cells after 48 hrs by sulforhodamine B assay; procedure, shortened: as §1
NCI-H522 = test: Growth inhibition of human NCI-H522 cells after 48 hrs by sulforhodamine B assay; conditions: NCI-H522, 48 h; procedure, shortened: as §1
COLO 205 = test: Growth inhibition of human COLO205 cells after 48 hrs by sulforhodamine B assay; conditions: COLO 205, 48 h; procedure, shortened: as §1
SW-620 = test: Growth inhibition of human SW620 cells after 48 hrs by sulforhodamine B assay; conditions: SW-620, 48 h
Procedure, shortened: (§2)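 Run in the NCI 60-human-tumour-cell-line panel, tested over a 5-log dose range. Dose–response curves gave three values per cell line, each as a log10 molar concentration: GI50 (50% inhibition of net cell growth), TGI (total inhibition of net growth) and LC50 (50% net cell death). The mean graph midpoint is the arithmetic mean over all lines, with insensitive lines entered at the highest concentration tested.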

SF-295 = test: Growth inhibition of human SF295 cells after 48 hrs by sulforhodamine B assay; conditions: SF-295, 48 h; procedure, shortened: as §1
SNB-19 = test: Growth inhibition of human SNB19 cells after 48 hrs by sulforhodamine B assay; conditions: SNB-19, 48 h; procedure, shortened: as §2
U-251 = test: Growth inhibition of human U251 cells after 48 hrs by sulforhodamine B assay; conditions: U-251, 48 h; procedure, shortened: as §2
M14 = test: Growth inhibition of human M14 cells after 48 hrs by sulforhodamine B assay; conditions: M14, 48 h; procedure, shortened: as §1
UACC-257 = test: Growth inhibition of human UACC257 cells after 48 hrs by sulforhodamine B assay; conditions: UACC-257, 48 h; procedure, shortened: as §2
OVCAR-3 = test: Growth inhibition of human OVCAR-3 cells after 48 hrs by sulforhodamine B assay; conditions: OVCAR-3, 48 h; procedure, shortened: as §1
OVCAR-4 = test: Growth inhibition of human OVCAR4 cells after 48 hrs by sulforhodamine B assay; conditions: OVCAR-4, 48 h; procedure, shortened: as §1
OVCAR-5 = test: Growth inhibition of human OVCAR5 cells after 48 hrs by sulforhodamine B assay; conditions: OVCAR-5, 48 h; procedure, shortened: as §1
OVCAR-8 = test: Growth inhibition of human OVCAR8 cells after 48 hrs by sulforhodamine B assay; conditions: OVCAR-8, 48 h; procedure, shortened: as §1
SK-OV-3 = test: Growth inhibition of human SKOV3 cells after 48 hrs by sulforhodamine B assay; conditions: SK-OV-3, 48 h; procedure, shortened: as §1
786-0 = test: Growth inhibition of human 786-0 cells after 48 hrs by sulforhodamine B assay; conditions: 786-0, 48 h; procedure, shortened: as §1
CAKI-1 = test: Growth inhibition of human Caki1 cells after 48 hrs by sulforhodamine B assay; conditions: CAKI-1, 48 h; procedure, shortened: as §1
TK-10 = test: Growth inhibition of human TK10 cells after 48 hrs by sulforhodamine B assay; conditions: TK-10, 48 h; procedure, shortened: as §2
UO-31 = test: Growth inhibition of human UO31 cells after 48 hrs by sulforhodamine B assay; conditions: UO-31, 48 h; procedure, shortened: as §2
NCI/ADR-RES = test: Growth inhibition of human NCI/ADR-RES cells after 48 hrs by sulforhodamine B assay; procedure, shortened: as §1
MDA-MB-231 = test: Growth inhibition of human MDA-MB-231 cells after 48 hrs by sulforhodamine B assay; conditions: MDA-MB-231, 48 h; procedure, shortened: as §1
MDA-MB-435 = test: Growth inhibition of human MDA-MB-435 cells after 48 hrs by sulforhodamine B assay; conditions: MDA-MB-435, 48 h; procedure, shortened: as §1
[2] = read-out: pLC50 (the source's name) (converted)

Q: Which GI50 (HL-60(TB)) does the source give for `COc1ccc(CNc2nc3cc(N)cc(N)c3nc2-c2ccccc2)cc1OC` here?
A: The GI50 was 3.16 µM.

Q: And the LC50 (HL-60(TB))?
A: The LC50 was > 100 µM.

Q: And the TGI (HL-60(TB); read-out: pTGI (converted))?
A: The TGI was 81.3 µM.

Q: And the GI50 (K562)?
A: Its GI50 is 6.03 µM.

Q: And the LC50 (K562)?
A: The LC50 was > 100 µM.

Q: What about the TGI (K562; read-out: pTGI (converted)) of the same compound?
A: The TGI was > 100 µM.

Q: And the GI50 [1]?
A: Its GI50 is 2.14 µM.

Q: What about the LC50 [1] of the same compound?
A: Its LC50 is > 100 µM.

Q: What about the TGI ([1]; read-out: pTGI (converted)) of the same compound?
A: The TGI was 7.24 µM.

Q: And the GI50 (A549)?
A: The GI50 was 20.9 µM.

Q: What about the LC50 (A549) of the same compound?
A: Its LC50 is > 100 µM.

Q: What about the TGI (A549; read-out: pTGI (converted)) of the same compound?
A: The TGI was 50.1 µM.

Q: And the GI50 (HOP-62)?
A: The GI50 was 18.2 µM.

Q: What about the LC50 (HOP-62) of the same compound?
A: Its LC50 is 64.6 µM.

Q: What about the TGI (HOP-62; read-out: pTGI (converted)) of the same compound?
A: Its TGI is 34.7 µM.

Q: What about the GI50 (NCI-H23) of the same compound?
A: The GI50 was 17 µM.

Q: What about the LC50 (50% net cell kill concentration) (NCI-H23) of the same compound?
A: The LC50 (50% net cell kill concentration) was 91.2 µM.

Q: What about the TGI (NCI-H23; read-out: pTGI (converted)) of the same compound?
A: Its TGI is 39.8 µM.

Q: And the GI50 (NCI-H322M)?
A: The GI50 was 22.9 µM.

Q: And the LC50 (NCI-H322M)?
A: Its LC50 is 100 µM.

Q: What about the TGI (NCI-H322M; read-out: pTGI (converted)) of the same compound?
A: The TGI was 47.9 µM.

Q: And the GI50 (NCI-H522)?
A: Its GI50 is 2.69 µM.

Q: And the LC50 (NCI-H522)?
A: The LC50 was 63.1 µM.

Q: What about the TGI (NCI-H522; read-out: pTGI (converted)) of the same compound?
A: Its TGI is 6.31 µM.

Q: And the GI50 (COLO 205)?
A: Its GI50 is 7.94 µM.

Q: And the LC50 (50% net cell kill) (COLO 205)?
A: Its LC50 (50% net cell kill) is > 100 µM.

Q: And the TGI (COLO 205; read-out: pTGI (converted))?
A: Its TGI is > 100 µM.

Q: What about the GI50 (SW-620) of the same compound?
A: Its GI50 is 5.25 µM.

Q: And the CC50 (SW-620; [2])?
A: Its CC50 is > 100 µM.

Q: What about the TGI (SW-620; read-out: pTGI (converted)) of the same compound?
A: Its TGI is > 100 µM.

Q: And the GI50 (SF-295)?
A: Its GI50 is 13.2 µM.

Q: What about the LC50 (50% net cell kill) (SF-295) of the same compound?
A: The LC50 (50% net cell kill) was 58.9 µM.

Q: And the TGI (SF-295; read-out: pTGI (converted))?
A: The TGI was 28.2 µM.

Q: What about the GI50 (SNB-19) of the same compound?
A: The GI50 was 25.7 µM.

Q: What about the LC50 (SNB-19) of the same compound?
A: The LC50 was > 100 µM.

Q: And the TGI (SNB-19; read-out: pTGI (converted))?
A: Its TGI is > 100 µM.

Q: What about the GI50 (U-251) of the same compound?
A: The GI50 was 17 µM.

Q: What about the LC50 (50% net cell kill) (U-251) of the same compound?
A: Its LC50 (50% net cell kill) is 89.1 µM.

Q: And the TGI (U-251; read-out: pTGI (converted))?
A: The TGI was 38.9 µM.

Q: What about the GI50 (M14) of the same compound?
A: The GI50 was 4.27 µM.

Q: What about the CC50 (M14; [2]) of the same compound?
A: Its CC50 is 33.9 µM.

Q: And the TGI (M14; read-out: pTGI (converted))?
A: Its TGI is 7.76 µM.

Q: And the GI50 (UACC-257)?
A: Its GI50 is 12.9 µM.

Q: What about the CC50 (UACC-257; [2]) of the same compound?
A: Its CC50 is 55 µM.

Q: And the TGI (UACC-257; read-out: pTGI (converted))?
A: The TGI was 26.9 µM.

Q: What about the GI50 (OVCAR-3) of the same compound?
A: Its GI50 is 1.32 µM.

Q: And the CC50 (OVCAR-3; [2])?
A: Its CC50 is 8.51 µM.

Q: What about the TGI (OVCAR-3; read-out: pTGI (converted)) of the same compound?
A: The TGI was 3.31 µM.

Q: What about the GI50 (OVCAR-4) of the same compound?
A: Its GI50 is 2.69 µM.

Q: And the CC50 (OVCAR-4; [2])?
A: Its CC50 is 52.5 µM.

Q: And the TGI (OVCAR-4; read-out: pTGI (converted))?
A: Its TGI is 7.41 µM.

Q: What about the GI50 (OVCAR-5) of the same compound?
A: Its GI50 is 20.9 µM.

Q: And the CC50 (OVCAR-5; [2])?
A: The CC50 was 81.3 µM.

Q: And the TGI (OVCAR-5; read-out: pTGI (converted))?
A: Its TGI is 41.7 µM.

Q: And the GI50 (OVCAR-8)?
A: Its GI50 is 6.76 µM.

Q: And the CC50 (OVCAR-8; [2])?
A: The CC50 was > 100 µM.

Q: What about the TGI (OVCAR-8; read-out: pTGI (converted)) of the same compound?
A: Its TGI is 33.9 µM.

Q: What about the GI50 (SK-OV-3) of the same compound?
A: The GI50 was 21.9 µM.

Q: And the CC50 (SK-OV-3; [2])?
A: Its CC50 is > 100 µM.

Q: And the TGI (SK-OV-3; read-out: pTGI (converted))?
A: Its TGI is 46.8 µM.

Q: What about the GI50 (786-0) of the same compound?
A: The GI50 was 15.5 µM.

Q: And the CC50 (786-0; [2])?
A: Its CC50 is 75.9 µM.

Q: And the TGI (786-0; read-out: pTGI (converted))?
A: The TGI was 34.7 µM.

Q: What about the GI50 (CAKI-1) of the same compound?
A: Its GI50 is 11.2 µM.

Q: And the CC50 (CAKI-1; [2])?
A: The CC50 was 53.7 µM.

Q: And the TGI (CAKI-1; read-out: pTGI (converted))?
A: Its TGI is 24.5 µM.

Q: And the GI50 (TK-10)?
A: The GI50 was 16.6 µM.

Q: What about the CC50 (TK-10; [2]) of the same compound?
A: The CC50 was 64.6 µM.

Q: And the TGI (TK-10; read-out: pTGI (converted))?
A: Its TGI is 32.4 µM.

Q: What about the GI50 (UO-31) of the same compound?
A: The GI50 was 13.5 µM.

Q: And the CC50 (UO-31; [2])?
A: Its CC50 is > 100 µM.

Q: What about the TGI (UO-31; read-out: pTGI (converted)) of the same compound?
A: The TGI was 45.7 µM.

Q: And the GI50 (NCI/ADR-RES)?
A: The GI50 was 17.8 µM.

Q: What about the CC50 (NCI/ADR-RES; [2]) of the same compound?
A: The CC50 was > 100 µM.

Q: And the TGI (NCI/ADR-RES; read-out: pTGI (converted))?
A: The TGI was 66.1 µM.

Q: And the GI50 (MDA-MB-231)?
A: The GI50 was 11.2 µM.

Q: And the CC50 (MDA-MB-231; [2])?
A: Its CC50 is 79.4 µM.

Q: What about the TGI (MDA-MB-231; read-out: pTGI (converted)) of the same compound?
A: The TGI was 29.5 µM.

Q: And the GI50 (MDA-MB-435)?
A: Its GI50 is 1.95 µM.

Q: And the CC50 (MDA-MB-435; [2])?
A: The CC50 was 8.51 µM.

Q: And the TGI (MDA-MB-435; read-out: pTGI (converted))?
A: The TGI was 4.07 µM.
